Data published in ChEMBL document CHEMBL1777729, “Structure-based lead identification of ATP-competitive MK2 inhibitors” (Bioorg Med Chem Lett, 2011).
pEC50: −log10 of the molar value. In brackets after ≈: the same amount, converted by molar mass.

How the values were obtained:
[1] = target: MAP kinase-activated protein kinase 2 (Homo sapiens, UniProt P49137); assay: Inhibition of MK2 pretreated for 30 mins before substrate addition measured after 2 hrs by IMAP assay
[2] = Kinetic solubility of the compound at pH 7.4; type: physicochemical; conditions: buffer
THP-1 [3] = assay: Antiinflammatory activity in human THP1 cells assessed as inhibition of LPS-induced TNFalpha production at 10 uM treated 30 mins before LPS challenge measured after 4 hrs by ELISA; type: functional
[4] = Plasma protein binding in plasma; type: ADME, cell-free; conditions: read-out: PPB (converted)
[5] = Permeability across human Caco2 cells; type: ADME, cell-based; conditions: Caco-2, read-out: permeability
[6] = Permeability of the compound by PAMPA; type: ADME; conditions: read-out: permeability
[7] = Half life in human liver microsomes; type: ADME, Microsome
[8] = Half life in rat liver microsomes; type: ADME, Microsome
Rattus norvegicus [9] = assay: Antiinflammatory activity in rat assessed as inhibition of LPS-induced TNFalpha production in serum at 12.5 mg/kg, iv administered 1 hr before LPS challenge measured after 1.5 hrs by ELISA
PBMC = assay: Antiinflammatory activity in human PBMC cells assessed as inhibition of LPS-induced TNFalpha production treated 30 mins before LPS challenge measured after 4 hrs by ELISA; type: functional, cell-based
[10] = AUC in rat at 4 umol/kg, iv; type: ADME, organism-based; conditions: plasma
THP-1 [11] = assay: Antiinflammatory activity in human THP1 cells assessed as inhibition of LPS-induced TNFalpha production treated 30 mins before LPS challenge measured after 4 hrs by ELISA; type: functional, cell-based
How it was run: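 THP1 cells seeded at 1.5 × 10^5 per well in DMEM F12 and rested ≥18 h at 37 °C, 5–7% CO2, humidified. Compounds added in DMSO (0.1% final) for 30 min, then LPS added. After 4 h at 37 °C, TNFα in the culture medium was quantified by ELISA. EC50 from duplicates per dilution.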

[12] = AUC in rat at 10 umol/kg, po; type: ADME, organism-based; conditions: plasma
How it was run: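 Rat PK after oral dosing at 10 µmol/kg; exposure expressed as AUC.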

Rattus norvegicus [13] = assay: Antiinflammatory activity in rat assessed as inhibition of LPS-induced TNFalpha production in serum at 10 mg/kg, sc administered 1 hr before LPS challenge measured after 1.5 hrs by ELISA
Rattus norvegicus [14] = assay: Antiinflammatory activity in sc dosed rat assessed as inhibition of LPS-induced TNFalpha production in serum administered 1 hr before LPS challenge measured after 1.5 hrs by ELISA
[15] = AUC in rat at 10 umol/kg, sc; type: ADME, organism-based; conditions: plasma
How it was run: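 Rat PK after subcutaneous dosing at 10 µmol/kg; exposure expressed as AUC.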

Rattus norvegicus [16] = assay: Antiinflammatory activity in rat assessed as inhibition of LPS-induced TNFalpha production in serum at 30 mg/kg, sc administered 1 hr before LPS challenge measured after 1.5 hrs by ELISA

Sequence of MAP kinase-activated protein kinase 2 (P49137 whole entry): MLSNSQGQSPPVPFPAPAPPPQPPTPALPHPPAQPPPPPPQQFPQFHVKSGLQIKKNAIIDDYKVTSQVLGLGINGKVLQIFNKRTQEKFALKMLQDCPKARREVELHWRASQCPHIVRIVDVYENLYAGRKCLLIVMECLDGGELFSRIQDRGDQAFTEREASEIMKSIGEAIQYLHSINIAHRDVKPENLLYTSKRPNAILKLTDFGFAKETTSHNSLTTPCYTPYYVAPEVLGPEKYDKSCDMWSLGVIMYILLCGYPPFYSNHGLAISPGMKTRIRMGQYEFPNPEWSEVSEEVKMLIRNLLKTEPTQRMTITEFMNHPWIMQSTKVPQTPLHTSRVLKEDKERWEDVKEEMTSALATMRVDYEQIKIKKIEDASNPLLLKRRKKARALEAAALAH

Row | SMILES | pEC50 [1] | solubility kinetic [2] [µg/mL] | inhibition at 10 µM (THP-1 [3]) [%] | fraction unbound [4] | half-life [7] [min] | half-life [8] [min] | also measured
1 | NCCn1nc(-c2ccnc(-c3cnc4ccccc4c3)c2)cc1C(=O)O | 7.55 | 33 (≈ 91.8 µM) | 7 |  |  |  | 
2 | O=C1NCCc2[nH]c(-c3ccnc(-c4cnc5ccccc5c4)c3)cc21 |  |  | 38 | 0.003 | 35 | 40 | Papp [5]: 0.5 ×10⁻⁶ cm/s; Papp [6]: 0.6 ×10⁻⁶ cm/s
3 | O=C1NCC2(CCNCC2)c2[nH]c(-c3ccnc(-c4cnc5ccccc5c4)n3)cc21 | 8.22 | 23 (≈ 56 µM) |  |  |  |  | 
4 | NCC1CNC(=O)c2cc(-c3ccnc(-c4cnc5ccccc5c4)c3)nn21 (configuration not stated) | 6.82 |  |  |  |  |  | 
5 | O=C1NCC2(CCCC2)c2[nH]c(-c3ccnc(-c4cnc5ccccc5c4)n3)cc21 | 6.63 |  | 50 |  |  |  | 
6 | O=C1NCC2(CCNCC2)c2[nH]c(-c3ccnc(-c4ccc5c(c4)OCO5)n3)cc21 |  | 37 (≈ 91.7 µM) |  | 0.03 | 91 | > 120 | inhibition in vivo at 12.5 mg/kg (Rattus norvegicus [9]): 92%; pEC50 (PBMC): 6.59; AUC [10]: 1.26 µM·h; pEC50 (THP-1 [11]): 6.01; AUC [12]: 0.016 µM·h; inhibition in vivo at 10 mg/kg (Rattus norvegicus [13]): 54%; inhibition (Rattus norvegicus [14]): Dose-dependent effect; AUC [15]: 2.71 µM·h; inhibition in vivo at 30 mg/kg (Rattus norvegicus [16]): 85%
